# Screening results: PubChem, Broad Institute
# Rows were chosen to be rich in hits. Some 3.4% of all compounds tested hit in one or more screens of this group.
# Ecoli rRNA inh: reduced GFP signal of wild-type E. coli, primary screen, bacterial rRNA inhibitor project, GFP/RFP fluorescence, OD600, single point. E. coli WT GFP vs humanized-ribosome RFP mutants, 24 h; active compounds read low; DMSO median 0, no signal -100. GFP signal change (wild-type ribosome), % (no concentration beside the values). 350,000 tested, 1.6% active. AID 720706, 2013;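 active means significant combined selectivity score with lowered wild-type GFP, culture density cut under 30%, mutant RFP and density less affected; inactive means any of these conditions unmet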
# ERAP1 HTS inh: human ERAP1 aminopeptidase inhibitors, primary screen, biochemical, single point, plate reader | recombinant ERAP1, Leu-AMC fluorescence, 60 min | 340,000 tested, 0.15% active | AID 652197, 2013 | inhibition, % at 10.7 µM | Endoplasmic reticulum aminopeptidase 1 (Homo sapiens), Q9NZ08;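 active means mean replicate inhibition of at least 30%, or all replicates individually reaching that 30% level; inactive means mean below 30% and not every replicate reaching it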;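 further: 0% = neutral control wells and 100% = L-leucinethiol positive control wells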
# SIRT5 block: SIRT5 desuccinylase inhibitors, primary screen, biochemical, fluorescence imaging, single point, set 5 | Purified SirT5, succinyl-peptide AMC, trypsin-coupled fluorescence | inhibition, % at 15 µM | 330,000 tested, 1.1% active; in the data active means inhibition above about 15%
# Target sequence (Q9NXA8 whole entry, looked up): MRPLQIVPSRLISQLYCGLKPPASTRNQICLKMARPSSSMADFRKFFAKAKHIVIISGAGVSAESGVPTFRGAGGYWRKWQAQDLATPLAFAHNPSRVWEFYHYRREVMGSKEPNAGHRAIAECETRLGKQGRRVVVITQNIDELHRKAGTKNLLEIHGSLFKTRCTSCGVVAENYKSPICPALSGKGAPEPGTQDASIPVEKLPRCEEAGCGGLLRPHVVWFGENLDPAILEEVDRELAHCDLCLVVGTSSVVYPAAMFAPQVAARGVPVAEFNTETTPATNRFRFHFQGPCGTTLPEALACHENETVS
# S100A4 inh HTS: inhibitors of S100A4-myosin IIA peptide binding, primary screen, biochemical, fluorescence polarization, TAMRA-MyoIIA peptide | Protein S100-A4 (Homo sapiens), P26447 | inhibition, % at 10.7 µM | 360,000 tested, 0.14% active;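 active means mean inhibition of at least 70% across replicates, with every replicate also reaching that level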
# Target sequence (P26447 whole entry, looked up): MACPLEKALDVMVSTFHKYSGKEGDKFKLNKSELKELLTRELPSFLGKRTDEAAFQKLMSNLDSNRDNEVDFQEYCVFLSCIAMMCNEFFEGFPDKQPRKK
#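 Material: S100A4 monomer protein / Buffer or medium: 50 mM HEPES pH 7.2, 10 mM CaCl2, 100 mM KCl / Times: 5 min incubation before reading / Benchmarks: neutral control DMSO, positive control TFP / Reagent: labelled myosin peptide probe, 5 nM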
# MLL AF4-AF9 inh: inhibitors of AF4 peptide binding to AF9, primary screen, biochemical, AlphaScreen, biotin-AF4 peptide, FLAG-AF9, single point. Protein AF-9 (Homo sapiens), P42568. inhibition, % at 10 µM. 350,000 tested, 0.47% active;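 active means every replicate reaching a set inhibition limit, whatever the replicate mean, cut at about 25% in these data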;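 further: 0% = plate neutral control median and 100% = total signal loss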
# E-sel inducer: E-selectin induction in HUVECs, primary screen, imaging, HUVEC, immunofluorescence imaging, single point; P16581; normalized: neutral wells 0, TNF-alpha wells 100; activation, % at 7.58 µM; 260,000 tested, 0.37% active; AID 686992, 2013;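 active means mean E-selectin-positive cell signal at least 10% of the positive control, reached in at least 60% of replicates, without over 20% cell loss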
#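 System: HUVEC / Compound: single concentration / Signal: immunofluorescence imaging / Read-out: percent E-selectin-positive cells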
# Numbers without * were called inactive; / = no result given.
SMILES,Ecoli rRNA inh,ERAP1 HTS inh,SIRT5 block,S100A4 inh HTS,MLL AF4-AF9 inh,E-sel inducer
O=C(c1cccc([N+](=O)[O-])c1)c1cc2ccccc2o1,11.9,-7.9,32.4*,-8.8,-11.2,-0.1
O=C(Nc1ccc2c(c1)OCCO2)c1ccc(S(=O)(=O)N2CCCCC2)cc1,-32.1*,1.6,-7.0,-4.5,/,0.4
CCCN1C(=O)C2(SC(NC(C)=O)=NN2C(C)=O)c2cc(C)cc(C)c21 (centres undefined),-5.5,0.7,1.9,-0.6,1.5,0.1
O=C(NNC(=O)c1cccc(S(=O)(=O)Nc2ccccc2F)c1)c1ccncc1,12.6,-1.1,17.5*,-2.1,-6.7,-0.2
CC1CCc2c(sc(NC(=O)CSc3ncn[nH]3)c2C#N)C1 (centres undefined),-19.4*,2.2,1.9,2.0,/,/
O=C(C[C@@H]1CC[C@H]2[C@@H](COC[C@H](O)CN2Cc2cc(F)cc(F)c2)O1)NCc1cccc(F)c1,-4.4,0.9,-0.1,0.9,-1.5,0.2
C[C@@H]1CN([C@H](C)CO)C(=O)c2cc(NC(=O)c3ccccc3)ccc2O[C@@H](C)CCCCO[C@@H]1CN(C)Cc1ccc(C(=O)O)cc1,-1.9,6.1,0.3,2.2,-3.6,-0.3
CNC[C@@H]1Oc2ccc(NC(=O)C3CC3)cc2C(=O)N([C@@H](C)CO)C[C@H]1C,0.4,0.9,-4.8,3.1,-1.9,-0.1
O=C(NC1CCCCC1)N[C@@H]1C=C[C@@H](CC(=O)N2CCOCC2)O[C@@H]1CO,3.8,-1.5,5.5,-2.6,38.2*,0.3
COc1ccc2c3c([nH]c2c1)[C@H](CO)N(Cc1cccc(F)c1)CC31CN(Cc2ccccn2)C1,-4.5,-0.7,1.1,4.3,12.7,-0.4
COc1cccc(CC(=O)OCC(=O)Nc2nnc(-c3ccccc3)o2)c1,-27.3*,-0.9,-1.9,-1.3,-5.9,0.4
CC1=Nc2ccccc2/C1=C/c1sc(=S)n(-c2cccc(C(=O)O)c2)c1O,-16.2,18.8,16.9*,-11.0,6.5,-0.1
O=C(C[C@@H]1CC[C@H]2[C@@H](COC[C@@H](O)CN2S(=O)(=O)c2ccc(Cl)cc2)O1)NCC1CCCCC1,-0.9,0.3,4.4,3.4,33.6*,-0.1
COCC(=O)Nc1ccc2c(c1)C(=O)N(C)C[C@@H](OC)[C@@H](C)CN(Cc1ccccc1OC)[C@@H](C)CO2,0.6,1.5,5.8,6.7,5.8,-0.2
Cc1ccc(S(=O)(=O)N(C)C[C@H]2OCCCC[C@H](C)Oc3ccc(NS(=O)(=O)c4ccc(F)cc4)cc3C(=O)N([C@H](C)CO)C[C@@H]2C)cc1,-2.0,2.0,20.5*,-17.5,1.0,0.1
C[C@H](CO)N1C[C@H](C)[C@H](CN(C)Cc2ccc(Oc3ccccc3)cc2)Oc2ccc(NS(=O)(=O)c3ccccc3)cc2C1=O,8.6,-4.0,13.7,-1.1,3.8,-0.1
CO[C@@H]1CN(C)C(=O)c2ccc(NC(=O)C3CCOCC3)cc2OC[C@H](C)N(C)C[C@@H]1C,2.0,/,/,/,/,-0.1
C[C@H]1CCCCO[C@H](CN(C)Cc2ccc(C(F)(F)F)cc2)[C@@H](C)CN([C@@H](C)CO)C(=O)c2cc(NC(=O)Nc3ccc4c(c3)OCO4)ccc2O1,-5.2,-2.1,4.7,153.3*,2.4,0.0
CCCNC(=O)N1CC2(C1)[C@H](c1ccccc1)[C@@H](CO)N2Cc1ccc(F)cc1,4.4,0.5,-7.7,-5.2,-4.6,-0.1
CC(=O)Nc1ccc(Nc2ncnc(N)c2[N+](=O)[O-])cc1,2.7,3.3,-3.7,3.0,50.4*,2.1
O=S(=O)(NCCO)c1cccc2cccnc12,7.4,/,/,-3.4,-2.9,/
Cc1ccc(-n2c(SCC(=O)N3CCOCC3)nnc2-c2cccnc2)cc1,9.5,-1.8,-0.8,-4.2,2.5,/
C[C@@H]1CN([C@@H](C)CO)C(=O)c2cccc(NC(=O)Nc3ccc(F)cc3)c2O[C@@H]1CN(C)C,3.0,-3.3,-0.6,3.1,-1.6,0.0
CCN(CC)P(=O)(Nc1ccc(Br)cc1)c1c(C)nn(CCC#N)c1NC(=O)c1ccc(Cl)cc1 (centres undefined),-2.9,-2.0,-3.3,-4.6,2.2,50.4*
